Reference: ChEMBL document CHEMBL4513216, “Probing the Open Global Health Chemical Diversity Library for Multistage-Active Starting Points for Next-Generation Antimalarials” (ACS Infect Dis, 2020)

Assay: Toxicity liver stage against HepG2, at 10uM
Assay type: cell-based
Set-up: test concentration 10 uM, cell line HepG2-A16-CD81EGFP
Settings: human, HepG2-A16-CD81EGFP cells; read-out: INHIBITION
Method in brief: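 Uninfected HepG2-A16-CD81EGFP cells, 3 × 10^3 per well, 1536-well, plated on prespotted compound at 10 μM final, parasite-free screening media added to match infected plates; puromycin 10 μM positive, DMSO 0.5% negative; run in parallel with 48 h PbLuc assay at 37 °C, 5% CO2; viability by CellTiter-Glo luminescence, normalized to controls.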

SMILES | cytotoxicity at 10 µM [%]
O=C([C@@H]1Cc2[nH]cnc2CN1C(=O)NC1CCCCC1)N1CCCC1 | 6.06
CN1C[C@@H](F)[C@@H](OCc2nc3ccc(C#N)cc3[nH]2)C1 | 0.434
Cc1cc(NCCO)nc(-c2ccccc2O)n1 | 14.1
O=S(=O)(NCCn1ccc(-c2ccncc2)n1)C1CC1 | 0.794
CC(=O)N1CCOC2(CCCN(C(=O)CCN3CCCCC3)C2)C1 (stereo unspecified) | -2.51
Cc1cc(C)cc(C(=O)N2CCCC3(CCCC(=O)N3C)C2)c1 (stereo unspecified) | 5.06
Cc1ccc(N2CC[C@H](O)[C@@H]2Cc2cnn(C)c2)nn1 | 0.434
CCOCC1CN(C(=O)c2ccsc2)Cc2nn(C)cc21 (stereo unspecified) | 3.39
CCN(C)c1ncnc2c1CCN(C(=O)c1ccc(C)o1)CC2 | -0.796
COCC(=O)N1CCCn2c(CN3CCCC3=O)nnc2C1 | -123
COc1nn(C)c2c1CCCN(C(=O)COc1ccccc1)C2 | 3.91
COc1nn(C)c2c1CCCN(C(=O)c1ccc[nH]1)C2 | -0.966
CCn1nnc2c1C(COC)CN(C(=O)Cc1ccccn1)C2 (stereo unspecified) | 4.64
CN1CC2(CCNCC2)COc2ccccc2S1(=O)=O | 4.58
Cc1ccsc1C(=O)N1CC(C(=O)NC(C)C)C2(CCOCC2)C1 (stereo unspecified) | -1.49
CN(C(=O)Cn1nc(-c2ccccc2)ccc1=O)C1CCS(=O)(=O)C1 (stereo unspecified) | 1.82
Cc1ccc(C)c(C(NC(=O)C(C)(C)C)c2cccnc2)c1 (stereo unspecified) | -3.7
CNC(=O)c1cc2c(nc1NC(C)C)CCN(C(=O)NC(C)C)CC2 | -0.0714
COCCCNS(=O)(=O)c1cccc(CSC)c1 | 11.9
CC(C)=CCCC(C)(O)c1cc(C(N)=O)no1 (stereo unspecified) | 3.56
Cc1nc2cc(-c3nccn3C)nn2c(N2CCCC(CO)C2)c1C (stereo unspecified) | -4.38
COc1ccc(Cn2nc(C(N)=O)ccc2=O)c(Cl)c1 | 10.2
CC(c1ccco1)N(C(=O)COc1ccc(C#N)cc1)C1CC1 (stereo unspecified) | -6.6

SMILES | cytotoxicity at 10 µM [%]
O=S(=O)(c1cncc(F)c1)N1CCC2(CCOC2)C1 (stereo unspecified) | -0.872
COc1ccc(-c2noc(CCC(=O)N3CCOCC3(C)C)n2)cc1 | 6.99
Cc1nc2n(n1)CC(NCCCc1nc(-c3cccs3)no1)CC2 (stereo unspecified) | -4.38
Cc1ccc2c(c1)N(C(=O)c1nccnc1N)CC(C)O2 (stereo unspecified) | -1.65
Cc1ccc(-c2ncc(CN3CCN(S(N)(=O)=O)CC3)s2)o1 | -3.41
CC(CO)NC(=O)Nc1ccc(CC#N)cc1 (stereo unspecified) | -3.39
CCN1CCN(C(=O)c2ccc(OC)nn2)c2ccccc21 | -1.78
COC(=O)c1ccc(Cl)c(S(=O)(=O)Nc2ccc(F)c(C(N)=O)c2)c1 | 3.68
CC(C)Oc1ccccc1C(=O)NC1CC(=O)N(CC(F)(F)F)C1 (stereo unspecified) | 4.37
O=C(c1ccc(NCc2cccc(F)c2)cc1)N1CCCC1 | 10.1
CC(CS(C)(=O)=O)NC(=O)N1CC2(CCCC2)c2ccccc21 (stereo unspecified) | -4.34
Cc1cc(C)c2nc(C3CC3)cc(C(=O)N3CCCC3C(N)=O)c2c1 (stereo unspecified) | -1.11
CC(NC(=O)CCn1cccn1)c1cn(-c2ccccc2)nn1 (stereo unspecified) | 0.554
O=C(CCNC(=O)NC1CC1)NCc1ccccc1 | 8.12
COc1c(C)cnc(CNC(=O)c2cc(C)nc3c2c(C)nn3C)c1C | -1.28
O=C(c1ccn(-c2ccccc2Cl)n1)N1CCCSCC1 | 4.22
CC(C)(C)OC(=O)NC(C)(C)c1noc(CSc2nncs2)n1 | 16.6
Cc1nc(C(=O)N(C)CC(=O)N(C)C)nn1-c1ccccc1C(C)C | -6.5
COCC(=O)NC1CCCN(c2ccc(C)cc2)C1=O (stereo unspecified) | -0.82
O=C(NC1CCN(C2CC2)CC1)c1[nH]nc(C2CC2)c1Cl | 2.64
C[S+]([O-])c1ccc(NC(=O)CC2=CCCCC2)cc1 (stereo unspecified) | 0.304
CC(C)n1nc2c(cc1=O)CN(Cc1ccc(-n3cccn3)cc1)CC2 | -145
CC(C)CCN(C(=O)c1cc2c([nH]c1=O)CCCC2=O)C1CC1 | -2.98

SMILES | cytotoxicity at 10 µM [%]
Cc1nc2sccn2c1CNc1cc(C(=O)O)ccc1F | 4.59
CCc1cnc(CNc2ccc(C(=O)NCc3ccco3)cc2C)o1 | -0.375
CS(=O)(=O)NC1CCN(C(=O)c2[nH]c3ccc(Cl)cc3c2Cl)CC1 | 16.3
CCOc1cccc(CNC(=O)c2cnn(CC)c2C(F)(F)F)c1 | 11.7
O=C(CNc1ccc(OCC2CCOCC2)cc1)NCc1ccco1 | 3.43
COCCOc1ncccc1NCc1nc2ccccc2n1C | 5.95
CN(C)c1cc(CNC(=O)NCC2(C)CCCS2)ccn1 (stereo unspecified) | 6.64
COC(=O)CN(Cc1ccccc1C)C(=O)CCCNC(=O)C1CC1 | -13.4
CC(NC(=O)NCCc1nc(C(F)(F)F)cs1)C(=O)N(C)C (stereo unspecified) | 5.04
COc1cccc(Cc2nnc(SC3CCOC3=O)o2)c1 (stereo unspecified) | 12.9
CN(C)CCN1CCO[C@@H]2CCN(C(=O)c3cccn3C)CC[C@H]21 | 7.17
CSCCC(=O)N1C[C@H](Nc2ccnc(C)n2)[C@@H](C(C)C)C1 | -1.13
CS(=O)(=O)Cc1nc(C2CC2)nn1-c1ccccn1 | 1.87
O=C(N[C@H]1CN(C2CCOCC2)C[C@@H]1C1CC1)c1cc(O)no1 | 8.4
Cc1cc(CN2CC[C@@H]3[C@@H](CCC(=O)N3CCc3c[nH]cn3)C2)oc1C | -0.466
CN1CCCN(C(=O)c2nc3sccn3c2-c2ncc[nH]2)CC1 | -4.34
O=C1CCCN1CCCNCc1cc(O)c2cccc(F)c2n1 | -1.16
CC(C)Cc1ncc2c(n1)CN(c1cc(N)nc(N)n1)C2 | -6.27
CN(C)CCN1CC2(CCN(C(=O)c3cnccn3)CC2)OC1=O | 9
O=C(C1NCCc2[nH]cnc21)N1CCC2(CC1)CNc1ccccc12 (stereo unspecified) | 1.04
O=C(CCn1cc(Cl)cn1)N1CCCC(O)(CO)CC1 (stereo unspecified) | -145
COCCN(Cc1sccc1C)C(=O)c1c(O)cccc1F | -137
Cc1ocnc1C(=O)N1CCC(c2nccn2Cc2ccncc2)CC1 | -8.26

SMILES | cytotoxicity at 10 µM [%]
CCc1nc(C)c([C@H]2CN(C)C[C@@H]2C(=O)NC(C)(C)c2ccccc2)[nH]1 | 2.12
O=C(C(O)c1ccccc1Cl)N1CCCN(Cc2cccnc2)CC1 (stereo unspecified) | 5.5
O=C(c1ccc2ccccc2c1)C1CCCN(C(=O)Cn2cncn2)C1 (stereo unspecified) | 2.6
Cc1cnc(NCCCN2CCc3ccccc32)nc1 | 2.24
COc1ccnc(N2C[C@@H](NS(=O)(=O)N(C)C)[C@H](C(C)C)C2)n1 | -144
Cc1c[nH]c(CN(C)C(=O)C2CC(=O)N(Cc3ccncc3)C2)n1 (stereo unspecified) | 16.7
O=C(c1ccoc1)N1CCC(Nc2cccnn2)CC1 | -5.85
Cn1c(CN2CCOC(CNc3cccnn3)C2)nnc1C1CC1 (stereo unspecified) | 5.18
Cc1cnc(C(=O)N2CCCCC2c2nc(C)cs2)cn1 (stereo unspecified) | -15.3
CC(C(=O)NCCCN1CCN(c2ccccc2)CC1)n1cncn1 (stereo unspecified) | -5.93
Cc1noc(C)c1CN1CCCC1c1c(C)nn(C)c1Cl (stereo unspecified) | -2
CN(CC(=O)N1CCC(COc2ccccc2)CC1)c1cnccn1 | -10.7
COc1cc(C(=O)N2CCCC(n3cncn3)C2)ccc1C (stereo unspecified) | -3.86
CCOCC(O)CN1CCN(C(=O)Cc2cccc(Cl)c2)CC1 (stereo unspecified) | -7.69
CNc1nc(CNC(=O)Nc2cccc(Cl)c2Cl)cs1 | -15.8
Cn1ccnc1CN1CCN(Cc2noc(C3CC3)n2)CC1 | -1.85
CC(=O)NCCNC(=O)CN1CCCCC1Cn1cncn1 (stereo unspecified) | 2.7
CN(C)S(=O)(=O)CCCN1CCCC1c1noc(C2CC2)n1 (stereo unspecified) | -10.3
Brc1cccc(-c2nnc(CNCCn3cccn3)o2)c1 | -9.59
OC(CNCCn1cccn1)c1cccc(F)c1 (stereo unspecified) | -4.41
Cc1nc(C)n(CC2CN(CCOc3ccccc3C#N)CCO2)n1 (stereo unspecified) | -7.45
Cc1nccn1C1CCCN(C(=O)c2cc(Cl)c3c(c2)OCO3)C1 (stereo unspecified) | -2.78
CC(C)NC(=O)C1CCN(c2snc3ccccc23)CC1 | -8.18

SMILES | cytotoxicity at 10 µM [%]
Cn1cc(C(=O)NCC2CCN(C(=O)NC3CC3)CC2)cn1 | 2.05
COc1ccc(CC(=O)N2CCC(Nc3ccc(C)nn3)CC2)cc1 | -5.34
CC(C)c1nc(CN(C)C2CCN(CCc3ccncc3)C2)no1 (stereo unspecified) | -28.4
CCc1nc(CN(C)C2CCN(CCCOc3ccccc3)C2)no1 (stereo unspecified) | 0.141
CCC1CCCCN1C(=O)c1ccnc(N(C)C)c1 (stereo unspecified) | -0.743
CC(=O)N(Cc1ncc(C)o1)C1CCN(Cc2cc(C)on2)C1 (stereo unspecified) | -5.03
CCc1nnc(CNC2CCCN(Cc3noc(C4CC4)n3)C2)o1 (stereo unspecified) | -5.46
Cc1cc(CN(C)C(=O)c2ccc(F)cc2F)no1 | -6.47
CCCc1n[nH]c(C2CN(C(=O)c3ccco3)CCO2)n1 (stereo unspecified) | -2.7
CCOc1ccc(Cl)c(C(=O)N(C)C)n1 | -11.3
c1cnn(CC2CN(Cc3nc(-c4ccsc4)no3)CCO2)c1 (stereo unspecified) | -8.06
CN(C)CCNC(=O)C1Cc2nc(-c3ccsc3)sc2N1CC1CC1 (stereo unspecified) | 3.54
O=C1N(Cc2cccc(F)c2)CCC12CCN(c1ccccn1)CC2 | -1.16
CN(C)C(=O)N1CC2(CCNCC2)c2cc(F)ccc21 | -79.9
CNC(=O)CN1CCOCC2(C1)CN(C(=O)C(C)C)CCO2 (stereo unspecified) | -0.182
CC(C)CN1CCC2(CCN(Cc3ccc(F)cc3)CC2)C1=O | 5.71
O=C(c1ccnnc1)N1C[C@H](Oc2ccccn2)[C@H]2OCCC[C@H]21 | -0.00736
COCC(=O)N1CCO[C@H]2[C@H](OCc3cccnc3)CC[C@@H]21 | -2.01
O=C(C1CCCCC1)N1C[C@@H]2CCN(c3cnccn3)C[C@@H]2C1 | 5.68
